Laboratory results: ChEMBL document CHEMBL1125511, “Molecular determinants of the platelet aggregation inhibitory activity of carbamoylpiperidines” (J Med Chem, 1992)

Columns and labels:
Homo sapiens [1] = organism: Homo sapiens; assay: Concentration required to inhibit ADP-induced platelet aggregation by 50%
[2] = Partition coefficient (logP); type: physicochemical; details: octanol/water
Homo sapiens [3] = organism: Homo sapiens; assay: Concentration inhibits collagen-induced platelet aggregation by 50%(Human blood); type: functional
Outline: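 Human platelets from citrated PRP washed in HEPES-buffered saline pH 7.4 (EGTA 5 mM, PGE1 1 μM), aequorin-loaded, resuspended with 1 mM MgCl2 and 1 mM CaCl2 at (3-4) × 10^5 platelets/μL. Fibrinogen 1.2 μg added, 37 °C, 1100 rpm stirring. Compound in 95% ethanol added 1 min before collagen (5 μg). Aggregation recorded 5 min. IC50 from linear regression of IC% on log concentration.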

Row | IC50 (Homo sapiens [1]; Homo sapiens) [µM] | logP ([2]; read-out: logP) | IC50 (Homo sapiens [1]) [µM] | IC50 (Homo sapiens [3]) [µM] | logP [2] | Structure (SMILES)
1 | 22.1 | 4.52 | – | – | – | CCCCN(C)C(=O)C1CCCN(Cc2ccc(CN3CCCC(C(=O)N(C)CCCC)C3)cc2)C1 (stereo unspecified)
2 | – | – | 15.3 | 10.7 | – | CCN(CC)C(=O)C1CCCN(Cc2ccc(CN3CCCC(C(=O)N(CC)CC)C3)cc2)C1 (stereo in doubt; 3a-C (+))
3 | – | – | 41.4 | 65.7 | – | CCN(CC)C(=O)C1CCCN(Cc2ccc(CN3CCCC(C(=O)N(CC)CC)C3)cc2)C1 (stereo in doubt; 3a-B (0))
4 | – | – | 233 | 199 | – | CCN(CC)C(=O)C1CCCN(Cc2ccc(CN3CCCC(C(=O)N(CC)CC)C3)cc2)C1 (single isomer, unassigned; (-))
5 | – | 3.48 | 44.5 | 20.2 | – | CCN(CC)C(=O)C1CCCN(Cc2ccc(CN3CCCC(C(=O)N(CC)CC)C3)cc2)C1 (stereo in doubt; 3a)

The remaining lines, values behind:

Row | Structure (SMILES) | IC50 (Homo sapiens [1]; Homo sapiens) [µM] | logP ([2]; read-out: logP) | IC50 (Homo sapiens [1]) [µM] | IC50 (Homo sapiens [3]) [µM] | logP [2]
6 | O=C(NCc1ccccc1)C1CCCN(Cc2ccc(CN3CCCC(C(=O)NCc4ccccc4)C3)cc2)C1 (stereo unspecified) | 53.6 | 4.18 | – | – | –
7 | CN(Cc1ccccc1)C(=O)C1CCCN(Cc2ccc(CN3CCCC(C(=O)N(C)Cc4ccccc4)C3)cc2)C1 (stereo unspecified) | 27.3 | 4.72 | – | – | –
8 | CCN(Cc1ccccc1)C(=O)C1CCCN(Cc2ccc(CN3CCCC(C(=O)N(CC)Cc4ccccc4)C3)cc2)C1 (stereo unspecified) | 37.7 | 5.76 | – | – | –
9 | O=C(C1CCCN(Cc2ccc(CN3CCCC(C(=O)N(Cc4ccccc4)Cc4ccccc4)C3)cc2)C1)N(Cc1ccccc1)Cc1ccccc1 (stereo unspecified) | – | 8.03 | – | – | –
10 | CCCN(Cc1ccccc1)C(=O)C1CCCN(Cc2ccc(CN3CCCC(C(=O)N(CCC)Cc4ccccc4)C3)cc2)C1 (stereo unspecified) | 72.9 | 6.79 | – | – | –
11 | CCN(CC)CC1CCCN(Cc2ccc(CN3CCCC(CN(CC)CC)C3)cc2)C1 (stereo unspecified) | 1560 | 4.8 | – | – | –
12 | Br.Br.CCCCCCCCCCNC(=O)C1CCCN(Cc2ccc(CN3CCCC(C(=O)NCCCCCCCCCC)C3)cc2)C1 (stereo unspecified) | 862 | – | – | – | 10.202
13 | CCCCN(CCCC)C(=O)C1CCCN(Cc2ccc(CN3CCCC(C(=O)N(CCCC)CCCC)C3)cc2)C1 (stereo unspecified) | 58.7 | 7.63 | – | – | –
